According to ChEMBL document CHEMBL4602716, “Development of Selective Histone Deacetylase 6 (HDAC6) Degraders Recruiting Von Hippel-Lindau (VHL) E3 Ubiquitin Ligase” (ACS Med Chem Lett, 2020):
Calls of active or inactive are those of the source. The rule behind the calls is not given here.

How the values were obtained:
Assay type in all cases: cell-based
[1] = target: T1, von Hippel-Lindau disease tumor suppressor/Protein deacetylase HDAC6 (Homo sapiens, UniProt Q9UBN7+P40337); test: Protac activity at VHL/HDAC6 in human MM1S cells assessed as HDAC6 degradation at 100 nM measured after 6 hrs by ELISA
Summary of the method: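 Linker-length screen. MM1S cells were treated with degraders at 100 nM for 6 h, and HDAC6 protein level was quantified by in-cell ELISA.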
Target sequence in this assay (P40337 whole entry, looked up): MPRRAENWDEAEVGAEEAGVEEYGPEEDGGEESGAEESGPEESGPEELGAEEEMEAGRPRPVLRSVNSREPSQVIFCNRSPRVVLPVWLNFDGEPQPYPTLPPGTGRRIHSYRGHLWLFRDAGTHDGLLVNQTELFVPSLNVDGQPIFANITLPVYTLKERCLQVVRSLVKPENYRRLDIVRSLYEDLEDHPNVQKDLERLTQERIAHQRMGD
Target sequence in this assay (Q9UBN7 whole entry, looked up): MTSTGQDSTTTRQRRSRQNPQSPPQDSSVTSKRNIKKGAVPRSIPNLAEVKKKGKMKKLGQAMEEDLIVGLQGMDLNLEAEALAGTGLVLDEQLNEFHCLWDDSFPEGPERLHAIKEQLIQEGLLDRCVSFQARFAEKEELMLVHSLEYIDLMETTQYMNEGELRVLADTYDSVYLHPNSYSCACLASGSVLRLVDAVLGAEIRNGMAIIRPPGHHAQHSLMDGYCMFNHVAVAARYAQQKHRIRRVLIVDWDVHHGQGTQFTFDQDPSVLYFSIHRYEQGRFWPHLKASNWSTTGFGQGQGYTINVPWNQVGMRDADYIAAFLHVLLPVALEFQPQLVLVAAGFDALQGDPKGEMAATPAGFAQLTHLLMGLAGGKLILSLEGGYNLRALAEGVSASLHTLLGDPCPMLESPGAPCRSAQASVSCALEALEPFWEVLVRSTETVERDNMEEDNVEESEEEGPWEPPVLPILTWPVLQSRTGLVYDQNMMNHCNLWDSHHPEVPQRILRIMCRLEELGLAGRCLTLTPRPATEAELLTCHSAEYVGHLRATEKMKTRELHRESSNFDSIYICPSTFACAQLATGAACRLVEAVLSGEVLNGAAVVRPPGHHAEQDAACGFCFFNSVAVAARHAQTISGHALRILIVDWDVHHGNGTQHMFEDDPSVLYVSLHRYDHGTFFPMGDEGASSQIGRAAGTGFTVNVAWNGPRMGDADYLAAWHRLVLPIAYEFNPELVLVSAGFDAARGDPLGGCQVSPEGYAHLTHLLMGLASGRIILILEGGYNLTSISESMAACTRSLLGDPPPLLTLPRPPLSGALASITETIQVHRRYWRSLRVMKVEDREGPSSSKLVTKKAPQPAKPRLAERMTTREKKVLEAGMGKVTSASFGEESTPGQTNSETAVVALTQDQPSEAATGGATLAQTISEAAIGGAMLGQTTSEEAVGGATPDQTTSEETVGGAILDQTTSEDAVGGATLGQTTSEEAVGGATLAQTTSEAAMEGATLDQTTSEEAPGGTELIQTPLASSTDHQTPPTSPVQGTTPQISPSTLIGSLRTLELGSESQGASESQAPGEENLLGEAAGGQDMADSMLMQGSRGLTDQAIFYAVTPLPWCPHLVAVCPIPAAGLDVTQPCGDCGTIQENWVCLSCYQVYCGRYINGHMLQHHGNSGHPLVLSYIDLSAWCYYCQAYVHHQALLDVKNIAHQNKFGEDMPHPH

[2] = target: T1, von Hippel-Lindau disease tumor suppressor/Protein deacetylase HDAC6; test: Protac activity at VHL/HDAC6 in human MM1S cells assessed as increase in tubulin acetylation at 100 nM measured after 6 hrs by Western blot analysis
Summary of the method: (§1)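 MM1S cells were treated with degraders at 100 nM for 6 h. Lysates were analysed by Western blot for HDAC6 and acetylated tubulin.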
Target sequence in this assay (P40337 whole entry, looked up): as the sequence (P40337 whole entry, looked up) above
Target sequence in this assay (Q9UBN7 whole entry, looked up): as the sequence (Q9UBN7 whole entry, looked up) above

[3] = target: T1, von Hippel-Lindau disease tumor suppressor/Protein deacetylase HDAC6; test: Protac activity at VHL/HDAC6 in human MM1S cells assessed as HDAC6 degradation at 100 nM measured after 6 hrs by Western blot analysis; summary of the method: as §1
Target sequence in this assay (P40337 whole entry, looked up): as the sequence (P40337 whole entry, looked up) above
Target sequence in this assay (Q9UBN7 whole entry, looked up): as the sequence (Q9UBN7 whole entry, looked up) above

[4] = target: Protein cereblon/Protein deacetylase HDAC6 (Mus musculus) (UniProt Q9Z2V5+Q8C7D2); test: Protac activity at CRBN/HDAC6 in mouse 4935 cells assessed as HDAC6 degradation after 6 hrs by relative to control
Summary of the method: (§2)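 Mouse 4935 cells were treated with degrader for 6 h, and HDAC6 level was measured by in-cell ELISA.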

[5] = target: T2, Protein cereblon/Protein deacetylase HDAC6 (Mus musculus, UniProt Q9Z2V5+Q8C7D2); test: Protac activity at CRBN/HDAC6 in mouse 4935 cells assessed as HDAC6 degradation after 6 hrs by Western blot analysis
T2 sequence (Q9Z2V5 whole entry): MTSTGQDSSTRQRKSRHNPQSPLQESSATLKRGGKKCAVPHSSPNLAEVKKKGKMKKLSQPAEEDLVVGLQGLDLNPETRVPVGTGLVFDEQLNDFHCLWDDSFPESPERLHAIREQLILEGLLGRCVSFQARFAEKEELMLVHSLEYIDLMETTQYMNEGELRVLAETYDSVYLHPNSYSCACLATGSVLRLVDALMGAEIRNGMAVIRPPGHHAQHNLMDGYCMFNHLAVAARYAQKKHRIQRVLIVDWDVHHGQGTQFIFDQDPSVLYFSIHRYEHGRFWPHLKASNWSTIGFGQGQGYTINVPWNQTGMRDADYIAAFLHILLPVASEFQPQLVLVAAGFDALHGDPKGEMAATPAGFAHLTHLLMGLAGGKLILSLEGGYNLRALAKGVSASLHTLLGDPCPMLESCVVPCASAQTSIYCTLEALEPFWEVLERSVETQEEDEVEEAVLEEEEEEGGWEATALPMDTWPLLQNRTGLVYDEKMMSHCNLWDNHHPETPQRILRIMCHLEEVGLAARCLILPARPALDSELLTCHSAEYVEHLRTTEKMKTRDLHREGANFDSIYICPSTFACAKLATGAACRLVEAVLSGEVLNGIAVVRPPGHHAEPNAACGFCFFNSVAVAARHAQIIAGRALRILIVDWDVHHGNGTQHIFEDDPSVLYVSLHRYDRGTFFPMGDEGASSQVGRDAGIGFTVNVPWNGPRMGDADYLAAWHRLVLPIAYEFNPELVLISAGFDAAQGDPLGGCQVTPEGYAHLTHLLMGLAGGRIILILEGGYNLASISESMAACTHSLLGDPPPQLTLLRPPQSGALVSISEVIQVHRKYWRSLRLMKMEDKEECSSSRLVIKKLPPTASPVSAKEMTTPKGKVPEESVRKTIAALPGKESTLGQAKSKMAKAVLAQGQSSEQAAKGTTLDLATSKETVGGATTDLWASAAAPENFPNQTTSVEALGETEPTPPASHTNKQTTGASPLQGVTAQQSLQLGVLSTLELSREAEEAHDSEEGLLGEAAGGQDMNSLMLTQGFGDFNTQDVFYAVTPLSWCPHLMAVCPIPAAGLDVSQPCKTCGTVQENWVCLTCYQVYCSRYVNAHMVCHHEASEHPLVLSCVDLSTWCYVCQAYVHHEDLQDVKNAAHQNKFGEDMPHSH
T2 sequence (Q8C7D2 whole entry): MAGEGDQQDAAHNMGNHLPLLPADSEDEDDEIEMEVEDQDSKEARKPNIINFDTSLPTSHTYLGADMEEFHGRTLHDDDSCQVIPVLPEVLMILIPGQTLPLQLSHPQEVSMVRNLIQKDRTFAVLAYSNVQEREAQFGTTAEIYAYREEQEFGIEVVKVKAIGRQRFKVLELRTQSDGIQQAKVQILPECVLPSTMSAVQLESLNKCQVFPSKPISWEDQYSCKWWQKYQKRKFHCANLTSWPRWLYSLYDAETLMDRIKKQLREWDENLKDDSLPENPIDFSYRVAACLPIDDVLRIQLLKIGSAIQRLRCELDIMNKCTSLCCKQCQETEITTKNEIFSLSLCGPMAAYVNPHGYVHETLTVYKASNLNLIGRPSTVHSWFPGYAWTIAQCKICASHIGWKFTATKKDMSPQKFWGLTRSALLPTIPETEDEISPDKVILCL
Summary of the method: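 Mouse 4935 cells were treated with degraders for 6 h, then analysed by Western blot for HDAC6 and acetylated tubulin.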

[6] = target: T3, Protein cereblon/Protein deacetylase HDAC6 (Homo sapiens, UniProt Q9UBN7+Q96SW2); test: Protac activity at CRBN/HDAC6 in human MM1S cells assessed as reduction in protein level at 100 nM after 4 hrs by Western blot analysis
Target sequence in this assay (Q96SW2 whole entry, looked up): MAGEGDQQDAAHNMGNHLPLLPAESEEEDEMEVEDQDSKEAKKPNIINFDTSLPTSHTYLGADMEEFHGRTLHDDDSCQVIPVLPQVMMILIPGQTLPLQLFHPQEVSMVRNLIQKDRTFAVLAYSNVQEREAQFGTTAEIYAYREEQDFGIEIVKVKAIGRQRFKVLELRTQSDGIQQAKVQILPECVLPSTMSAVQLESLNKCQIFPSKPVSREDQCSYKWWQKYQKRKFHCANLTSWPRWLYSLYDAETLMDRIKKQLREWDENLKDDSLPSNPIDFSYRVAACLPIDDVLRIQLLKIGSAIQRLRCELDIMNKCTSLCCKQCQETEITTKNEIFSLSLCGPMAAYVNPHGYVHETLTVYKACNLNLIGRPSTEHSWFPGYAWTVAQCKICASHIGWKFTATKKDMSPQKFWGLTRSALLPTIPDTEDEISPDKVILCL
Target sequence in this assay (Q9UBN7 whole entry, looked up): as the sequence (Q9UBN7 whole entry, looked up) above

[7] = target: T2, Protein cereblon/Protein deacetylase HDAC6; test: Protac activity at CRBN/HDAC6 in mouse 4935 cells assessed as HDAC6 degradation after 6 hrs by ELISA; summary of the method: as §2
[8] = target: T3, Protein cereblon/Protein deacetylase HDAC6; test: Protac activity at CRBN/HDAC6 in human MM1S cells assessed as increase in tubulin acetylation at 300 nM to 1 microM after 6 hrs by Western blot analysis
Target sequence in this assay (Q96SW2 whole entry, looked up): as the sequence (Q96SW2 whole entry, looked up) above
Target sequence in this assay (Q9UBN7 whole entry, looked up): as the sequence (Q9UBN7 whole entry, looked up) above

[9] = target: T3, Protein cereblon/Protein deacetylase HDAC6; test: Protac activity at CRBN/HDAC6 in human MM1S cells measured after 6 hrs by ELISA relative to control
Summary of the method: (§3)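 MM1S multiple myeloma cells exposed to degraders for 6 h. HDAC6 protein level was read by in-cell ELISA; dose-response ran from 1 nM to 3 μM. DC50 and Dmax were derived from the dose-response curve.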
Target sequence in this assay (Q96SW2 whole entry, looked up): as the sequence (Q96SW2 whole entry, looked up) above
Target sequence in this assay (Q9UBN7 whole entry, looked up): as the sequence (Q9UBN7 whole entry, looked up) above

[10] = target: T3, Protein cereblon/Protein deacetylase HDAC6; test: Protac activity at CRBN/HDAC6 in human MM1S cells assessed as reduction in protein level at 100 nM after 30 mins by Western blot analysis
Target sequence in this assay (Q96SW2 whole entry, looked up): as the sequence (Q96SW2 whole entry, looked up) above
Target sequence in this assay (Q9UBN7 whole entry, looked up): as the sequence (Q9UBN7 whole entry, looked up) above

[11] = target: T3, Protein cereblon/Protein deacetylase HDAC6; test: Protac activity at CRBN/HDAC6 in human MM1S cells measured after 6 hrs by ELISA; summary of the method: as §3
Target sequence in this assay (Q9UBN7 whole entry): as the sequence (Q9UBN7 whole entry, looked up) above
Target sequence in this assay (Q96SW2 whole entry): as the sequence (Q96SW2 whole entry, looked up) above

[12] = target: T1, von Hippel-Lindau disease tumor suppressor/Protein deacetylase HDAC6; test: Protac activity at VHL/HDAC6 in human MM1S cells measured after 6 hrs by ELISA relative to control; summary of the method: as §3
Target sequence in this assay (P40337 whole entry, looked up): as the sequence (P40337 whole entry, looked up) above
Target sequence in this assay (Q9UBN7 whole entry, looked up): as the sequence (Q9UBN7 whole entry, looked up) above

[13] = target: T1, von Hippel-Lindau disease tumor suppressor/Protein deacetylase HDAC6; test: Protac activity at VHL/HDAC6 in human MM1S cells measured after 6 hrs by ELISA; summary of the method: as §3
Target sequence in this assay (Q9UBN7 whole entry): as the sequence (Q9UBN7 whole entry, looked up) above
Target sequence in this assay (P40337 whole entry): as the sequence (P40337 whole entry, looked up) above

SMILES	Activity [1]	Activity [3]	other results
CCCCN(Cc1ccc(C(=O)NO)cc1)C(=O)Nc1ccc(OCCn2cc(CCCCC(=O)N[C@H](C(=O)N3C[C@H](O)C[C@H]3C(=O)NCc3ccc(-c4scnc4C)cc3)C(C)(C)C)nn2)cc1	Active	–	–
CCCCN(Cc1ccc(C(=O)NO)cc1)C(=O)Nc1ccc(OCCCCn2cc(CCCCC(=O)N[C@H](C(=O)N3C[C@H](O)C[C@H]3C(=O)NCc3ccc(-c4scnc4C)cc3)C(C)(C)C)nn2)cc1	Active	–	–
CCCCN(Cc1ccc(C(=O)NO)cc1)C(=O)Nc1ccc(OCCCn2cc(CCCCC(=O)N[C@H](C(=O)N3C[C@H](O)C[C@H]3C(=O)NCc3ccc(-c4scnc4C)cc3)C(C)(C)C)nn2)cc1	Active	–	–
CCCCN(Cc1ccc(C(=O)NO)cc1)C(=O)Nc1ccc(OCCCCCCCCCCn2cc(CCCCC(=O)N[C@H](C(=O)N3C[C@H](O)C[C@H]3C(=O)NCc3ccc(-c4scnc4C)cc3)C(C)(C)C)nn2)cc1	Active	Active	Activity [2]: Active
CCCCN(Cc1ccc(C(=O)NO)cc1)C(=O)Nc1ccc(OCCCCCn2cc(CNc3cccc4c3C(=O)N(C3CCC(=O)NC3=O)C4=O)nn2)cc1 (stereo unspecified)	–	–	Emax [4]: 45%; DC50 [5]: 360 nM; Activity [6]: Active; DC50 [7]: 18 nM; Activity [8]: Active; Emax [9]: 86%; Activity [10]: Active; DC50 [11]: 2.2 nM
CCCCN(Cc1ccc(C(=O)NO)cc1)C(=O)Nc1ccc(OCCCCCCCCCn2cc(CCCCC(=O)N[C@H](C(=O)N3C[C@H](O)C[C@H]3C(=O)NCc3ccc(-c4scnc4C)cc3)C(C)(C)C)nn2)cc1	Active	Active	Activity [2]: Active
CCCCN(Cc1ccc(C(=O)NO)cc1)C(=O)Nc1ccc(OCCCCCCCn2cc(CCCCC(=O)N[C@H](C(=O)N3C[C@H](O)C[C@H]3C(=O)NCc3ccc(-c4scnc4C)cc3)C(C)(C)C)nn2)cc1	Active	–	–
CCCCN(Cc1ccc(C(=O)NO)cc1)C(=O)Nc1ccc(OCCCCCCn2cc(CCCCC(=O)N[C@H](C(=O)N3C[C@H](O)C[C@H]3C(=O)NCc3ccc(-c4scnc4C)cc3)C(C)(C)C)nn2)cc1	Active	–	–
CCCCN(Cc1ccc(C(=O)NO)cc1)C(=O)Nc1ccc(OCCCCCn2cc(CCCCC(=O)N[C@H](C(=O)N3C[C@H](O)C[C@H]3C(=O)NCc3ccc(-c4scnc4C)cc3)C(C)(C)C)nn2)cc1	Active	–	–
CCCCN(Cc1ccc(C(=O)NO)cc1)C(=O)Nc1ccc(OCCCCCCCCCCCCn2cc(CCCCC(=O)N[C@H](C(=O)N3C[C@H](O)C[C@H]3C(=O)NCc3ccc(-c4scnc4C)cc3)C(C)(C)C)nn2)cc1	Active	Active	Emax [12]: 89%; DC50 [13]: 11 nM
CCCCN(Cc1ccc(C(=O)NO)cc1)C(=O)Nc1ccc(OCCCCCCCCn2cc(CCCCC(=O)N[C@H](C(=O)N3C[C@H](O)C[C@H]3C(=O)NCc3ccc(-c4scnc4C)cc3)C(C)(C)C)nn2)cc1	Active	Active	–
